Results taken from ChEMBL document CHEMBL2321806 (J Med Chem, 2013).
Active and inactive are the calls of the source. No cut-off for these calls is given here.

Legend:
[1] = biological target: T1, Insulin-degrading enzyme (Homo sapiens, UniProt P14735); assay: Inhibition of human recombinant IDE-mediated fluorescein-Abeta-(1-40)-Lys-biotin degradation; conditions: read-out: Ki(app)
How it was run: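 Aβ (200 nM) degradation by recombinant human IDE at 22 °C in HEPES pH 7.4 buffer with 100 mM NaCl, 10 mM MgCl₂, 0.05% BSA.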

[2] = biological target: T1, Insulin-degrading enzyme; assay: Inhibition of human recombinant IDE-mediated FRET1 degradation; conditions: read-out: Ki(app)
[3] = biological target: T2, Matrilysin (Homo sapiens) (UniProt P09237); assay: (§1) Inhibition of MMP7 (unknown origin)-mediated omniMMP degradation
T2 sequence (whole entry): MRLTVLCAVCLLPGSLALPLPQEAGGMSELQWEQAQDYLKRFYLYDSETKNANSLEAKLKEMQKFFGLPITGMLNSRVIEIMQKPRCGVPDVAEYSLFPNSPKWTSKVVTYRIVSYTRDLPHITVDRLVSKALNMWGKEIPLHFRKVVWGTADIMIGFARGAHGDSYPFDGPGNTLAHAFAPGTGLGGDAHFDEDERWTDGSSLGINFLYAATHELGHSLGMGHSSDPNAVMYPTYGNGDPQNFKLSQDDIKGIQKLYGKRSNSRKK
How it was run: (§2)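 Each protease (NEP, ECE1, ACE, MMP-2, MMP-7) was tested against the shared fluorogenic peptide substrate OmniMMP, with inhibitor concentrations up to 10 μM. IC50 values were taken from the dose-response data.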

[4] = biological target: T1, Insulin-degrading enzyme; assay: Inhibition of human recombinant IDE-mediated insulin degradation; conditions: read-out: Ki(app)
How it was run: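 Insulin (2 nM) breakdown by recombinant human IDE in 50 mM HEPES pH 7.4, 100 mM NaCl, 10 mM MgCl₂, 0.05% BSA at 22 °C.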

[5] = biological target: T3, Matrilysin (Homo sapiens, UniProt P09237); assay: as §1; how it was run: as §2
T3 sequence (P09237 whole entry): T2 sequence (whole entry)

[6] = biological target: T1, Insulin-degrading enzyme; assay: Selectivity ratio of apparent Ki for human recombinant IDE-mediated insulin degradation to apparent Ki for human recombinant IDE-mediated FRET1 degradation
[7] = biological target: Angiotensin-converting enzyme (Homo sapiens) (UniProt P12821); assay: Inhibition of ACE (unknown origin)-mediated omniMMP degradation up to 10 uM; how it was run: as §2
[8] = biological target: T4, Endothelin-converting enzyme 1 (Homo sapiens) (UniProt P42892); assay: Inhibition of ECE1 (unknown origin)-mediated omniMMP degradation up to 10 uM; how it was run: as §2
T4 sequence (whole entry): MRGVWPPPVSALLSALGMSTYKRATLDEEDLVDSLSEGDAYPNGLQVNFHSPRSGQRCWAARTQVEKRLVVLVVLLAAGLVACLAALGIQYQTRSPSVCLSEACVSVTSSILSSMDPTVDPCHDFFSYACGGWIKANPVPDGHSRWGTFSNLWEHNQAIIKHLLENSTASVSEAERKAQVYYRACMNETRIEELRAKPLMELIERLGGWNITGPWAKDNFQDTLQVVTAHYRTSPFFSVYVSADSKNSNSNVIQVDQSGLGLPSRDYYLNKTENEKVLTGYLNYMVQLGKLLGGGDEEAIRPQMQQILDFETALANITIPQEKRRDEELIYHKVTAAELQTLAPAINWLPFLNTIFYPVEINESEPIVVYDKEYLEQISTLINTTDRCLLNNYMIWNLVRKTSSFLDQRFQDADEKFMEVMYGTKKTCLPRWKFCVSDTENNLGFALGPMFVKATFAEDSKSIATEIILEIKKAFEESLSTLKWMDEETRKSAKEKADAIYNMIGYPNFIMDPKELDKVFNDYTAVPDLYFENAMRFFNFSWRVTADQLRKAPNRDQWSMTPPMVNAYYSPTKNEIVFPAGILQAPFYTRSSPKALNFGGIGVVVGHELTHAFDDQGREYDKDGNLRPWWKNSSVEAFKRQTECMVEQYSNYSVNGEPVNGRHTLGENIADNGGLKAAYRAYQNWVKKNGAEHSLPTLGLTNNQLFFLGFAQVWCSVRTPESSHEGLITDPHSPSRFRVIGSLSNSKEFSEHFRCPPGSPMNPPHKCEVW

[9] = biological target: Neprilysin (Homo sapiens) (UniProt P08473); assay: Inhibition of NEP (unknown origin)-mediated omniMMP degradation up to 10 uM; how it was run: as §2
[10] = biological target: T2, Matrilysin (Homo sapiens); assay: Inhibition of MMP7 (unknown origin)-mediated omniMMP degradation up to 10 uM; how it was run: as §2
[11] = biological target: 72 kDa type IV collagenase (Homo sapiens) (UniProt P08253); assay: Inhibition of MMP2 (unknown origin)-mediated omniMMP degradation up to 10 uM; how it was run: as §2
72 kDa type IV collagenase (Homo sapiens), sequence (P08253 110-660 limits assumed): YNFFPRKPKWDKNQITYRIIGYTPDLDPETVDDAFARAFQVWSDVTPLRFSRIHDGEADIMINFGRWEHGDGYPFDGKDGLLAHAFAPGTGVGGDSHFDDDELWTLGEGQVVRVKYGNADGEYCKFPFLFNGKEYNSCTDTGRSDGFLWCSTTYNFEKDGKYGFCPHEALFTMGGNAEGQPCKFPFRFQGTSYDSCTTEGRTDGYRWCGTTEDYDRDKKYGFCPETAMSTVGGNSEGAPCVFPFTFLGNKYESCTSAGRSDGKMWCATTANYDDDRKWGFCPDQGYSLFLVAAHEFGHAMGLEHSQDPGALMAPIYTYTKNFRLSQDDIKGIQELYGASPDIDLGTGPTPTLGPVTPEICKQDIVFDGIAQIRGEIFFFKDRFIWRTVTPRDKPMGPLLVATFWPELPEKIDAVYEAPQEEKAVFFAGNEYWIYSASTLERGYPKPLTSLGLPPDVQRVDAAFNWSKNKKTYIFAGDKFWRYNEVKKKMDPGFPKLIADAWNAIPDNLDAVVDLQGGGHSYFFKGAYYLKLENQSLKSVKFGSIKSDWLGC

T1 sequence (P14735 whole entry): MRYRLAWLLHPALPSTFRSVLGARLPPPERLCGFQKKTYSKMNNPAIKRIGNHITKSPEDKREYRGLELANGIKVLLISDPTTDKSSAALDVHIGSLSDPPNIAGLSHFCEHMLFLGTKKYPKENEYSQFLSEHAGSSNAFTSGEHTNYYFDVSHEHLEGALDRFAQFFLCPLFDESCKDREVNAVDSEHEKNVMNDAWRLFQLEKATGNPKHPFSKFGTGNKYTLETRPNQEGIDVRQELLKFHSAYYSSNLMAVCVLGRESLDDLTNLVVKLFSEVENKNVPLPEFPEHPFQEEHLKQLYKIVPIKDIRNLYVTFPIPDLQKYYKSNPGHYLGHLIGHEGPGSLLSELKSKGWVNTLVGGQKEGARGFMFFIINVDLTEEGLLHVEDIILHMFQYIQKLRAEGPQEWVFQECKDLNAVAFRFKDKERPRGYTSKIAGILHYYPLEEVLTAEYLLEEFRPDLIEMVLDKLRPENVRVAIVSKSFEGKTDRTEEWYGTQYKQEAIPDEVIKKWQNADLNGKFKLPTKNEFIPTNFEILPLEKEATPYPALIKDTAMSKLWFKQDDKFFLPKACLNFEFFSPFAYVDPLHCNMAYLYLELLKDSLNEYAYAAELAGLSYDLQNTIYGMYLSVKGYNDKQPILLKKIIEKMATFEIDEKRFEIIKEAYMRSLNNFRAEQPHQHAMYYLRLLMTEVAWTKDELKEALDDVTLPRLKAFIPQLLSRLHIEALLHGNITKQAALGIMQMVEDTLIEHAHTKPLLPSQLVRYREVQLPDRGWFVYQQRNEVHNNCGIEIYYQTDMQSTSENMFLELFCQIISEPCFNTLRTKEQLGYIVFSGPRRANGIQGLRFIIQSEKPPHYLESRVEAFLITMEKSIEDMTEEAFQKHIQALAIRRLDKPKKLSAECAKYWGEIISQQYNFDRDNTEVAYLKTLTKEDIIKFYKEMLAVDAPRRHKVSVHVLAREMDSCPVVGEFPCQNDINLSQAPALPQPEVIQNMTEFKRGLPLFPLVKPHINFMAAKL
Neprilysin (Homo sapiens), sequence (P08473 whole entry): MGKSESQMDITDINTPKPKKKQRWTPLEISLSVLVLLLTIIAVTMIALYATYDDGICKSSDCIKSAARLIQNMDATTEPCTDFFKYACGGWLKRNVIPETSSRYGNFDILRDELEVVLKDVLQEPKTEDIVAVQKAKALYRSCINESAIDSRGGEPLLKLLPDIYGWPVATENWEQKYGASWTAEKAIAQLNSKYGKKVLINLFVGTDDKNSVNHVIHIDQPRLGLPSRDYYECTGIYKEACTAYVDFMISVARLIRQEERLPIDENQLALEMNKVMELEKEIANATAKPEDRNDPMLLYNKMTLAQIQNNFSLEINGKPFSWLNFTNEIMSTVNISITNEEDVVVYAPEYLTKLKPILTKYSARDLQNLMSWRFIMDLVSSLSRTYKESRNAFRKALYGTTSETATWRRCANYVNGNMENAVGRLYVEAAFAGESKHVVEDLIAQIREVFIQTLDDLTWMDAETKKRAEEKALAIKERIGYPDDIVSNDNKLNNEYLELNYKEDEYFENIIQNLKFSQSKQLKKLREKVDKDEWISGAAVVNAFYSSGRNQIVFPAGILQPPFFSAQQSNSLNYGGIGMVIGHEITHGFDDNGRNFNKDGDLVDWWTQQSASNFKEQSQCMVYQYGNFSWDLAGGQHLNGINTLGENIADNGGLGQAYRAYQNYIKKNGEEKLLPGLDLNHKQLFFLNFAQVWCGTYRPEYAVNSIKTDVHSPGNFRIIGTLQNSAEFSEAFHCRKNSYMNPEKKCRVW
Angiotensin-converting enzyme (Homo sapiens), sequence (P12821 whole entry): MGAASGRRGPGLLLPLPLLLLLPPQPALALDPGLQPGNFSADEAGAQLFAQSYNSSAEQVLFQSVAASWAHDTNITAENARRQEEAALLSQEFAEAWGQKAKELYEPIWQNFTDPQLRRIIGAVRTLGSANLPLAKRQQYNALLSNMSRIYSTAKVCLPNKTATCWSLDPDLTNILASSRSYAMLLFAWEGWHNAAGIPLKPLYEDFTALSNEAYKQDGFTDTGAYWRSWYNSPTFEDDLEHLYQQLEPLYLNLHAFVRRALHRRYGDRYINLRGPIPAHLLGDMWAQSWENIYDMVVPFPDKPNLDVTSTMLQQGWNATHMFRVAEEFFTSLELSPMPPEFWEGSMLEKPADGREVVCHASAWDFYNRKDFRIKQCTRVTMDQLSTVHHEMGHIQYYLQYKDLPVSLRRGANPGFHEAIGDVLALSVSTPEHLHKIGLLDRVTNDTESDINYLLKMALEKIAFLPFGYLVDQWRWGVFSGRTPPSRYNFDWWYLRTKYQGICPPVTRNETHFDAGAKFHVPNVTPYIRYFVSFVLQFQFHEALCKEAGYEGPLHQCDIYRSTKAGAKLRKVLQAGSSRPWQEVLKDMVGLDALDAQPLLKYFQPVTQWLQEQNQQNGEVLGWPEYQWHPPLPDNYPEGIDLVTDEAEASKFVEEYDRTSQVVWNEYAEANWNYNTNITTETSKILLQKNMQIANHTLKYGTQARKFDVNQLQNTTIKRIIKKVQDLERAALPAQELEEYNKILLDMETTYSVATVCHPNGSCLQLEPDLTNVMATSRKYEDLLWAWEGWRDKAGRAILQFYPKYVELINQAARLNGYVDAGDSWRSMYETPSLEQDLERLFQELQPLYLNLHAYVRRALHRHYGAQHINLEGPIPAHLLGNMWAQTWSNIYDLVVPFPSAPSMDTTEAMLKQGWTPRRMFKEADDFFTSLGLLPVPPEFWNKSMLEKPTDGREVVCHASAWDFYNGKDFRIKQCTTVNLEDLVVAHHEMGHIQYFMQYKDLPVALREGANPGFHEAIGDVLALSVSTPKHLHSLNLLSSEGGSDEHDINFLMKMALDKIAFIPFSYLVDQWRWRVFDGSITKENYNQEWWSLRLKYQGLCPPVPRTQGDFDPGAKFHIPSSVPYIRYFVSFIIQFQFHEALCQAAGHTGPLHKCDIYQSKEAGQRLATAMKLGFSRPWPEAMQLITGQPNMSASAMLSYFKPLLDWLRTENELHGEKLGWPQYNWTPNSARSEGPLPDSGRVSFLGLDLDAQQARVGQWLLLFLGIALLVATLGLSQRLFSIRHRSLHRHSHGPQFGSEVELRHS

| SMILES | Ki [1] [nM] | Ki [2] [nM] | Ki [4] [nM] | other results |
| --- | --- | --- | --- | --- |
| N=C(N)NCCC[C@H](NC(=O)[C@@H](CC(=O)NO)Cc1ccc2ccccc2c1)C(=O)N[C@@H](Cc1c[nH]c2ccccc12)C(=O)N[C@@H](CCC(=O)O)C(N)=O | 21.7 | 2.96 | 37.9 | inhibition [3]: Active |
| NC(N)=NCCC[C@@H](NC(=O)[C@@H](Cc1c[nH]c2ccccc12)NC(=O)[C@H](N)CCC(=O)O)C(=O)N[C@H](Cc1ccc2ccccc2c1)C(=O)NO | 228 | 49.8 | 3260 | – |
| NC(=O)[C@H](CCC(=O)O)NC(=O)[C@H](Cc1c[nH]c2ccccc12)NC(=O)[C@H](CCCN=C(N)N)NC(=O)[C@H](Cc1ccc2ccccc2c1)[C@H](O)C(=O)NO | 70.3 | 25.9 | 275 | IC50 [5]: 1150 nM |
| NC(=O)[C@H](CCCN=C(N)N)NC(=O)[C@@H](CC(=O)NO)Cc1ccc2ccccc2c1 | – | 1150 | – | – |
| C=CCOC(=O)[C@H](CCCN=C(N)N)NC(=O)[C@@H](CC(=O)NO)Cc1ccc2ccccc2c1 | 107 | 87 | 1280 | – |
| CC(=O)N[C@@H](CCC(=O)O)C(=O)N[C@@H](Cc1c[nH]c2ccccc12)C(=O)N[C@@H](CCCN=C(N)N)C(=O)[C@H](CC(=O)NO)Cc1ccc2ccccc2c1 | – | 78 | – | – |
| NC(=O)[C@H](CCCN=C(N)N)NC(=O)[C@H](CC(=O)NO)Cc1ccc2ccccc2c1 | – | > 33000 | – | – |
| NC(=O)[C@H](CCC(=O)O)NC(=O)[C@H](Cc1c[nH]c2ccccc12)NC(=O)[C@H](CCCN=C(N)N)NC(=O)[C@H](Cc1ccc2ccccc2c1)[C@@H](O)C(=O)NO | 927 | 103 | 1890 | – |
| N=C(N)NCCCC[C@H](NC(=O)[C@H](Cc1ccc2ccccc2c1)[C@H](O)C(=O)NO)C(N)=O | – | > 33000 | – | – |
| C=CCOC(=O)[C@H](CCCNC(=N)N)NC(=O)[C@H](CC(=O)NO)Cc1ccc2ccccc2c1 | – | 5280 | – | – |
| N=C(N)NCCC[C@@H](NC(=O)[C@@H](Cc1c[nH]c2ccccc12)NC(=O)[C@H](N)CCC(=O)O)C(=O)N[C@H](Cc1ccc2ccccc2c1)C(=O)NO | – | – | – | Ratio Ki(app) [6]: > 60 |
| N=C(N)NCCC[C@@H](NC(=O)[C@@H](Cc1ccc(O)cc1)NC(=O)[C@H](N)CCC(=O)O)C(=O)N[C@H](Cc1ccc2ccccc2c1)C(=O)NO | 365 | 85.1 | 833 | – |
| N=C(N)NCCCC[C@H](NC(=O)[C@H](CC(=O)NO)Cc1ccc2ccccc2c1)C(N)=O | – | > 33000 | – | – |
| CC(=O)N[C@@H](CCC(=O)NCCNc1cccc2c(S(=O)(=O)O)cccc12)C(=O)N[C@H](Cc1ccc(O)cc1)C(=O)N(C(=O)c1ccccc1)[C@H](Cc1ccccc1)C(=O)N[C@H](Cc1ccc2ccccc2c1)C(=O)NO | 1.4 | 43.7 | 410 | – |
| NC(=O)[C@H](CCCN=C(N)N)NC(=O)[C@H](Cc1ccc2ccccc2c1)[C@@H](O)C(=O)NO | – | 7020 | – | – |
| N=C(N)NCCC[C@H](NC(=O)[C@H](Cc1ccc2ccccc2c1)[C@@H](O)C(=O)NO)C(=O)N[C@@H](Cc1c[nH]c2ccccc12)C(=O)N[C@@H](CCC(=O)O)C(N)=O | – | – | – | inhibition [7]: inactive; inhibition [8]: inactive; inhibition [9]: inactive; inhibition [10]: inactive; inhibition [11]: inactive |
| NC(=O)[C@H](CCCN=C(N)N)NC(=O)[C@H](Cc1ccc2ccccc2c1)[C@H](O)C(=O)NO | – | 7750 | – | – |
| N=C(N)NCCCC[C@H](NC(=O)[C@@H](CC(=O)NO)Cc1ccc2ccccc2c1)C(N)=O | – | > 33000 | – | – |
| CC[C@@H](C)[C@H]1NC(=O)[C@@H](Cc2ccccc2)NC(=O)[C@@H](Cc2cnc[nH]2)NC(=O)[C@@H](CC(=O)O)NC(=O)CC[C@H](C(=O)N[C@H](Cc2c[nH]c3ccccc23)C(=O)N[C@H](CCCN=C(N)N)C(=O)N[C@H](Cc2ccc3ccccc3c2)C(=O)NO)NC(=O)[C@@H](CCCN=C(N)N)NC1=O | 246 | 23.1 | 171 | – |
| N=C(N)NCCC[C@H](NC(=O)[C@H](CC(=O)NO)Cc1ccc2ccccc2c1)C(=O)N[C@@H](Cc1c[nH]c2ccccc12)C(=O)N[C@@H](CCC(=O)O)C(N)=O | – | 73.3 | – | – |
